pIC50: −log10 of the molar value. One block for each compound: values may come before it. Activity calls are given as the source filed them. No cut-off for these calls is given here.
Experiments:
MDA-MB-468 [1] = settings: Homo sapiens, 2 uM
Jurkat = assay: Antiproliferative activity against human Jurkat cells measured after 7 days by Celltiter-glo assay; type: functional, cell-based; settings: 168 h
How it was run: (§1)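 Cells maintained in RPMI1640 with 10% FBS at 37 °C, 5% CO2. Seeded the day before dosing, grown 12 h, then exposed to graded compound concentrations for 7 days. CellTiter-Glo reagent added, 10 min at room temperature, luminescence read. Inhibition % = (1-(RLU compound - RLU blank)/(RLU DMSO - RLU blank))×100. IC50 from nonlinear regression, normalized dose-response fit.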

BXPC-3 = assay: Antiproliferative activity against human BxPC3 cells measured after 7 days by Celltiter-glo assay; type: functional, cell-based; settings: BXPC-3, 168 h
How it was run: as §1

MDA-MB-468 [2] = assay: Antiproliferative activity against human MDA-MB-468 cells measured after 7 days by Celltiter-glo assay; type: functional, cell-based; settings: MDA-MB-468, 168 h
How it was run: as §1

A549 = assay: Antiproliferative activity against human A549 cells measured after 7 days by Celltiter-glo assay; type: functional, cell-based; settings: A549, 168 h
How it was run: as §1

HCC1937 = assay: Antiproliferative activity against human HCC1937 cells measured after 7 days by Celltiter-glo assay; type: functional, cell-based; settings: HCC1937, 168 h
How it was run: as §1

DU-145 = assay: Antiproliferative activity against human DU145 cells measured after 7 days by Celltiter-glo assay; type: functional, cell-based; settings: DU-145, 168 h
How it was run: as §1

MDA-MB-231 = assay: Antiproliferative activity against human MDA-MB-231 cells measured after 7 days by Celltiter-glo assay; type: functional, cell-based; settings: MDA-MB-231, 168 h
How it was run: as §1

Ramos = assay: Antiproliferative activity against human Ramos cells measured after 7 days by Celltiter-glo assay; type: functional, cell-based; settings: 168 h
How it was run: as §1

A2780 = assay: Antiproliferative activity against human A2780 cells measured after 7 days by Celltiter-glo assay; type: functional, cell-based; settings: A2780, 168 h
How it was run: as §1

MDA-MB-468 [3] = settings: Homo sapiens, 2 uM; remark: listed apart in the source
MDA-MB-468 [4] = assay: Induction of DNA damage in human MDA-MB-468 cells at 2 uM measured after 72 hrs by comet assay; type: functional, cell-based
How it was run: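 MDA-MB-468 cells treated for 72 h, harvested and run in a neutral comet assay. Ethidium bromide staining after electrophoresis. About 200 cell images per group analysed with CASP. DNA damage scored as tail intensity (percentage DNA in tail) and olive tail moment. Mean ± SD of three independent experiments.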

MDA-MB-468 [5] = settings: Homo sapiens, 2 uM; remark: listed apart in the source
CAKI-1 = assay: Antiproliferative activity against human CAKI-1 cells measured after 7 days by Celltiter-glo assay; type: functional, cell-based; settings: CAKI-1, 168 h
How it was run: as §1

SW-620 = assay: Antiproliferative activity against human SW620 cells measured after 7 days by Celltiter-glo assay; type: functional, cell-based; settings: SW-620, 168 h
How it was run: as §1

MDA-MB-468 [6] = assay: Induction of apoptosis in human MDA-MB-468 cells assessed as viable cells at 2 uM measured after 72 hrs by Annexin V-FITC/propidium iodide staining based flow cytometry (reference value: 95.2%); type: functional
HCT-116 = assay: Antiproliferative activity against human HCT116 cells measured after 7 days by Celltiter-glo assay; type: functional, cell-based; settings: HCT-116, 168 h
How it was run: as §1

[7] = target: Phosphatidylinositol 4,5-bisphosphate 3-kinase catalytic subunit alpha isoform (Homo sapiens, UniProt P42336); assay: Inhibition of PI3Kalpha (unknown origin) using PIP2 as substrate measured after 1 hr by ADP-glo plus luminescence assay
Phosphatidylinositol 4,5-bisphosphate 3-kinase catalytic subunit alpha isoform, sequence (P42336 whole entry, canonical isoform): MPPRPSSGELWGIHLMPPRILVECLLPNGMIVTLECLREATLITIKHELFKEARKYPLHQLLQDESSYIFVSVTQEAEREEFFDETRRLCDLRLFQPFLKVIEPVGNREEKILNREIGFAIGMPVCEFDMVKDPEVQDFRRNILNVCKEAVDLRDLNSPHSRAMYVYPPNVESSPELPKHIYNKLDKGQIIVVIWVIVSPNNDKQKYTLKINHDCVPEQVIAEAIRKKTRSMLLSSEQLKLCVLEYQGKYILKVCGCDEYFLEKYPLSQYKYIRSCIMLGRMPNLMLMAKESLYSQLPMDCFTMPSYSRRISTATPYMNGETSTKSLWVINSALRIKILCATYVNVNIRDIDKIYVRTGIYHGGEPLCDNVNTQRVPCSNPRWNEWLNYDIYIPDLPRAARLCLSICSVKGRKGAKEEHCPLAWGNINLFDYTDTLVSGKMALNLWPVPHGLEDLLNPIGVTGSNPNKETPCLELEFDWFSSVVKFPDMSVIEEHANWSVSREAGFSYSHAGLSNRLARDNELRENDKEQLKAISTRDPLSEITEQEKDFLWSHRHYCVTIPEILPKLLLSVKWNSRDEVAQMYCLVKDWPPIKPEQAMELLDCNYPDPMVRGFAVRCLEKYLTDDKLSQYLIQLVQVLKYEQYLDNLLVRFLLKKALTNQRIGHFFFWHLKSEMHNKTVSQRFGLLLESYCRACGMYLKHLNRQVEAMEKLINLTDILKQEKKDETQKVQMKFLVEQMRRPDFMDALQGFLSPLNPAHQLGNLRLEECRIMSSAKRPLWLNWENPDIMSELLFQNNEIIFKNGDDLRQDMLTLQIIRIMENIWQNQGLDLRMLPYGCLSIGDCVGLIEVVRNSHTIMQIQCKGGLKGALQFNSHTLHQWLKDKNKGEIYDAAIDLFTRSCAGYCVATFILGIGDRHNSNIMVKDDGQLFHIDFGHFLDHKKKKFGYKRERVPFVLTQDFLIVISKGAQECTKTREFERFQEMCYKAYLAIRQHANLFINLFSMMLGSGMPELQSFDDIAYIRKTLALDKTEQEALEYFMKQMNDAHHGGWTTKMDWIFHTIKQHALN

[8] = target: Poly [ADP-ribose] polymerase 1 (Homo sapiens, UniProt P09874); assay: Inhibition of recombinant human PARP1 using histone as substrate after 1 hr in presence of biotinylated NAD+ by ELISA
Poly [ADP-ribose] polymerase 1, sequence (P09874 whole entry): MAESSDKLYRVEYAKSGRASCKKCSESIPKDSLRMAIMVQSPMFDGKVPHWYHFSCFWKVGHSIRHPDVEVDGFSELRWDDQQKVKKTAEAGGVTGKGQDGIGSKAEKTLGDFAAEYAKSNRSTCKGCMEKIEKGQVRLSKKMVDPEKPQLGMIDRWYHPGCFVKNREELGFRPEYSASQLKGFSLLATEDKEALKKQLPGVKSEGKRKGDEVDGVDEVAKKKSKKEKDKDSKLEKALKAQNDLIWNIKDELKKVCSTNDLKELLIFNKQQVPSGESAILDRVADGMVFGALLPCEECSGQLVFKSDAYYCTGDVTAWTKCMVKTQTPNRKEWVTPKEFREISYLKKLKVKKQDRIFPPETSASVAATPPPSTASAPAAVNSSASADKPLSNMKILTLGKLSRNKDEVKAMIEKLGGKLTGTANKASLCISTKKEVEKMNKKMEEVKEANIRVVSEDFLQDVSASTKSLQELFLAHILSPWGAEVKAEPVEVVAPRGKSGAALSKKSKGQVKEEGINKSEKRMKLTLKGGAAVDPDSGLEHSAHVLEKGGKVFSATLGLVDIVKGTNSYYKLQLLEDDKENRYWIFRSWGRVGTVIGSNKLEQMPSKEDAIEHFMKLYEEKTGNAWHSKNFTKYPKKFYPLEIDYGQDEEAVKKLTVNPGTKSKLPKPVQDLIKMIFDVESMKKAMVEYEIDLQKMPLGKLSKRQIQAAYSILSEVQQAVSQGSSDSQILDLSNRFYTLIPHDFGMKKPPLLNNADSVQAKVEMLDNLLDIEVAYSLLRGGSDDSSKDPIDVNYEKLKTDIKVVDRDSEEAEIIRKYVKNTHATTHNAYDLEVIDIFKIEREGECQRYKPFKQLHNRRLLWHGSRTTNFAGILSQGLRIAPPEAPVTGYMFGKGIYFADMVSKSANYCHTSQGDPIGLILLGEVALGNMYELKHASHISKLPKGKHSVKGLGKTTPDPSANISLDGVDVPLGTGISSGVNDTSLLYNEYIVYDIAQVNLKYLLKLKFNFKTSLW

SMILES: O=C(c1cc(Cc2n[nH]c(=O)c3ccccc23)ccc1F)N1CCN(c2nc(-c3ccc4cn[nH]c4c3)nc(N3CCOCC3)n2)CC1
pIC50 [7]: < 5.00 | pIC50 [8]: 9.17

SMILES: O=C(c1cc(Cc2n[nH]c(=O)c3ccccc23)ccc1F)N1CCN(c2nc(-c3cccc4[nH]ccc34)nc(N3CCOCC3)n2)CC1
pIC50 [7]: 6.20 | pIC50 [8]: 9.19

SMILES: Nc1ccc(-c2nc3c(c(N4CCOCC4)n2)CCN(C(=O)c2cc(Cc4n[nH]c(=O)c5ccccc45)ccc2F)C3)cn1
pIC50 [7]: 7.52 | pIC50 [8]: 8.10

SMILES: Nc1cc(C(F)(F)F)c(-c2cc(N3CCN(C(=O)c4cc(Cc5n[nH]c(=O)c6ccccc56)ccc4F)CC3)nc(N3CCOCC3)n2)cn1
pIC50 [7]: 6.49 | pIC50 [8]: 7.81

SMILES: O=C(c1cc(Cc2n[nH]c(=O)c3ccccc23)ccc1F)N1CCN(c2nc(-c3cccc4[nH]ncc34)nc(N3CCOCC3)n2)CC1
pIC50 [7]: 6.46 | pIC50 [8]: 9.36

Second part, led by results:

pIC50 (Jurkat): 5.77 | pIC50 (BXPC-3): 4.93 | pIC50 (MDA-MB-468 [2]): 4.86 | pIC50 (A549): 5.27 | pIC50 (HCC1937): 5.34 | pIC50 (DU-145): 5.20 | pIC50 (MDA-MB-231): 4.74 | pIC50 (Ramos): 5.40 | pIC50 (A2780): 6.13 | pIC50 (SW-620): 4.99 | pIC50 (HCT-116): 5.52
SMILES: O=C(c1cc(Cc2n[nH]c(=O)c3ccccc23)ccc1F)N1CCN(C(=O)C2CC2)CC1 [OLAPARIB]
inhibition (MDA-MB-468 [1]): Active | inhibition (MDA-MB-468 [3]): Active | Activity (MDA-MB-468 [4]): Active | inhibition (MDA-MB-468 [5]): Active | pIC50 (CAKI-1): 5.15 | Activity (MDA-MB-468 [6]): 91.5%

pIC50 [7]: 7.36 | pIC50 [8]: 8.31
SMILES: O=C(c1cc(Cc2n[nH]c(=O)c3ccccc23)ccc1F)N1CCc2c(nc(-c3cccc4[nH]ccc34)nc2N2CCOCC2)C1

pIC50 [7]: 6.88 | pIC50 [8]: 8.97
SMILES: Nc1ccc(-c2nc(N3CCOCC3)nc(N3CCN(C(=O)c4cc(Cc5n[nH]c(=O)c6ccccc56)ccc4F)CC3)n2)cn1

pIC50 [7]: 5.92 | pIC50 [8]: 8.95
SMILES: Nc1ncc(-c2nc(N3CCOCC3)nc(N3CCN(C(=O)c4cc(Cc5n[nH]c(=O)c6ccccc56)ccc4F)CC3)n2)cc1C(F)(F)F

— ChEMBL document CHEMBL4376860, “Discovery of Novel Dual Poly(ADP-ribose)polymerase and Phosphoinositide 3-Kinase Inhibitors as a Promising Strategy for Cancer Therapy” (J Med Chem, 2020)
